Experiments:
[1] = Therapeutic index, ratio of MTD for MDCK2 cells to IC50 for Influenza A/PR8/34 (H1N1) virus; type: cell-based; settings: dog, read-out: TI
Procedure, shortened: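 TI = MTC/IC50. IC50 comes from a focus reduction cell ELISA (anti-NP antibody HB65) in MDCKII cells, which were pre-incubated 5 min with serially diluted compound and then infected with serially diluted A/PR8/34. IC50 was obtained by regression where a dose-effect relation was seen; assays were run at least twice.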

[2] = tested on: Influenza A virus; assay: Antiviral activity against Influenza A/PR8/34 (H1N1) virus infected in MDCK2 cells assessed as raft modulation using N-terminally sterol-linked peptide as tracer relative to control; type: functional, A/Puerto Rico/8/1934(H1N1), MDCK-II; set-up: concentration or dose not given beside the values
Procedure, shortened: (§1)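 Raft liposomes (mol %: cholesterol 35, sphingomyelin 10.5, ganglioside M1 3.5, phosphatidylcholine 25.5, phosphatidylserine 25.5). Tracer is perylene or an N-terminally sterol-linked peptide inserted in the outer leaflet. Liposome/buffer partitioning is read by fluorescence; P is approximated as the membrane/aqueous tracer ratio. Disrafting % = 100×{1−P_steroid/P_DMSO}; augmentation % = −100×{1−P_DMSO/P_steroid}.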

[3] = Cytotoxicity against MDCK2 cells assessed as maximum tolerated concentration by lactate dehydrogenase release assay; type: cell-based, Canis lupus familiaris, MDCK-II; settings: dog, read-out: MTD
Procedure, shortened: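 Maximum tolerated concentration in MDCKII cells from LDH release, determined under focus reduction assay conditions.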

[4] = tested on: Influenza A virus; assay: Antiviral activity against Influenza A/PR8/34 (H1N1) virus infected in MDCK2 cells assessed as inactivation of virus by virucidal assay relative to control; type: functional, A/Puerto Rico/8/1934(H1N1), MDCK-II; set-up: concentration or dose not given beside the values
Procedure, shortened: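 Influenza A/PR8/34 (H1N1) incubated with compound for 30 min, then titrated by focus reduction assay (cell ELISA in MDCKII cells with anti-nucleoprotein antibody HB65). Activity expressed relative to DMSO solvent control set at 100%.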

[5] = tested on: Influenza A virus; assay: Antiviral activity against Influenza A/PR8/34 (H1N1) virus infected in MDCK2 cells assessed as inhibition of virus budding by ELISA relative to control; type: functional, A/Puerto Rico/8/1934(H1N1), MDCK-II
Procedure, shortened: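 Infected MDCKII cells biotinylated 6 h post-infection; excess biotin quenched, and virus budded over the next hour harvested. Biotinylated particles captured on streptavidin-coated plates and detected by ELISA. Result relative to DMSO solvent control (100%).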

[6] = tested on: Influenza A virus; assay: Antiviral activity against Influenza A/PR8/34 (H1N1) virus infected in MDCK2 cells assessed as raft modulation using perylene as tracer relative to control; type: functional, A/Puerto Rico/8/1934(H1N1), MDCK-II; set-up: concentration or dose not given beside the values; procedure, shortened: as §1
[7] = tested on: Influenza A virus; assay: Antiviral activity against Influenza A/PR8/34 (H1N1) virus infected in MDCK2 cells assessed as inhibition of virus reproduction by ELISA; type: functional, organism-based; settings: A/Puerto Rico/8/1934(H1N1), MDCK-II

| Compound | selectivity ratio [1] | Activity [2] [%] | MNTC [3] [µM] | Activity [4] [%] | inhibition (INH) [5] [%] | Activity [6] [%] | IC50 [7] [µM] | IC90 [7] [µM] |
| --- | --- | --- | --- | --- | --- | --- | --- | --- |
| CC(C)CCC[C@@H](C)[C@H]1CC[C@H]2[C@@H]3CC[C@H]4C[C@H](N)CC[C@]4(C)[C@H]3CC[C@]12C | 7.9 | 56.3 | 15 | 28.5 | 79.9 | -72.8 | 1.9 | ≥ 15 |
| CC(C)CCC[C@@H](C)[C@H]1CC[C@H]2[C@@H]3CC[C@@]4(O)[C@H](O)C(=O)CC[C@]4(C)[C@H]3CC[C@]12C |  |  |  |  |  |  | 16 |  |
| CC(C)CCC[C@@H](C)[C@H]1CC[C@H]2[C@@H]3CC[C@H]4C[C@@H](N(C)C)CC[C@]4(C)[C@H]3CC[C@]12C | 4.1 | 15.6 | 15 | 0 | 42.8 | 15.5 | 3.7 | ≥ 15 |
| CC(C)CCC[C@@H](C)[C@H]1CC[C@H]2[C@@H]3CC[C@H]4C[C@@H]([N+](C)(C)C)CC[C@]4(C)[C@H]3CC[C@]12C.[I-] | 3.6 | 83.5 | 12.5 | 16 | 94.4 | 90.3 | 3.5 | ≥ 12.5 |
| CC(C)CCC[C@@H](C)[C@H]1CC[C@H]2[C@@H]3CC=C4C[C@@H](N)CC[C@]4(C)[C@H]3CC[C@]12C | 2.9 | 78.8 | 25 | 63.4 | 50.9 | 83.2 | 8.6 | 11.4 |
| CC(C)CCC[C@@H](C)[C@H]1CC[C@H]2[C@@H]3CC[C@H]4C[C@H](O)[C@@H](N)C[C@]4(C)[C@H]3CC[C@]12C | 16 | 32.3 | 75 | 75.5 | 53 | 26.5 | 4.7 | 62 |
| CC(C)CCC[C@@H](C)[C@H]1CC[C@H]2[C@@H]3CC[C@H]4C[C@@H](CN)CC[C@]4(C)[C@H]3CC[C@]12C | 9.4 | -39.3 | 37.5 | 90.3 | 30.7 | -66.6 | 4 | 11.6 |
| CC(C)CCC[C@@H](C)[C@H]1CC[C@H]2[C@@H]3CC[C@H]4C[C@H](CN)CC[C@]4(C)[C@H]3CC[C@]12C | 10.1 | -39.6 | 37.5 | 50.9 | 12.7 | -60.3 | 3.7 | 7.7 |
| CC(C)CCC[C@@H](C)[C@H]1CC[C@H]2[C@@H]3CC[C@H]4C[C@](O)(CN)CC[C@]4(C)[C@H]3CC[C@]12C | 10.9 | 15.6 | 25 | 64.2 | 41 | -41.5 | 2.3 | 21.5 |
| CC(C)CCC[C@@H](C)[C@H]1CC[C@H]2[C@@H]3CC[C@H]4C[C@@H](CCN)CC[C@]4(C)[C@H]3CC[C@]12C | 23.8 | 31.2 | 50 | 132 | 65 | -38.2 | 2.1 | 13.4 |
| CC(C)CCC[C@@H](C)[C@H]1CC[C@H]2[C@@H]3CC[C@H]4CCNCC[C@]4(C)[C@H]3CC[C@]12C | 3.8 |  | 12.5 | 44.1 | 61.8 |  | 3.3 | 9.7 |
| CC(C)CCC[C@@H](C)[C@H]1CC[C@H]2[C@@H]3CC[C@H]4NCCC[C@]4(C)[C@H]3CC[C@]12C | 2.5 | 36.1 | 15 | 0 | 20.4 | 2.8 | 5.9 |  |
| CC(C)CCC[C@@H](C)[C@H]1CC[C@H]2[C@@H]3CC[C@@]4(O)[C@H](O)[C@@H](O)CC[C@]4(C)[C@H]3CC[C@]12C | 0.9 | -36.5 | 15 | 76.7 | 39.4 | -65.2 | 16.1 |  |
| CN[C@H]1CC[C@@]2(C)[C@@H](CC[C@@H]3[C@@H]2CC[C@]2(C)[C@@H]([C@H](C)CCCC(C)C)CC[C@@H]32)C1 | 7.6 | -7 | 25 | 0 | 33.8 | -50.5 | 3.3 | 17.5 |
| CC(C)CCCC(C)C1CCC2C3CCC4CC(N)CCC4(C)C3CCC12C (centres undefined) | 8.8 | -7.1 | 15 | 47.8 | 51.8 | -42.4 | 1.7 | 9 |

Source: ChEMBL document CHEMBL2417401, “Evaluation of steroidal amines as lipid raft modulators and potential anti-influenza agents” (Bioorg Med Chem Lett, 2013)
